Most compounds without a hit are left out; they make up all but 2.6% or so of the library.
ABCB6 inh 2 – blocks the human ABCB6 transporter; Q9NP58; K562-ABCB6 porphyrin accumulation, flow cytometry, 1 h; stronger effect = lower value; fluorescence ratio to DMSO, % at 10 µM; 360,000 tested, 0.19% active;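 active = fluorescence ratio to DMSO below 75%, the collection mean minus 3 SD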;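 note: signal is porphyrin accumulated inside mitochondria; 100% equals median channel fluorescence of DMSO control wells; lower ratio means ABCB6 inhibition with less porphyrin fluorescence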
iPSC survival up – increases survival of single human iPS cells; hiPSC single-cell survival, ATPlite luminescence; 100% = ROCK inhibitor wells, 0% = DMSO; survival enhancement, % at 20 µM; 360,000 tested, 0.044% active; in the data active = survival enhancement above about 18%;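 note: cells exposed to compounds for 16 hours before the ATP read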
MC4R barr agon – agonists of human melanocortin 4 receptor (MC4R) beta-arrestin | 360,000 tested, 0.98% active | P32245 | activation, % at 8.9 µM | U2OS MC4R beta-arrestin complementation, luminescence; percent of melanotan II response, DMSO zero;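 active = activation above a per-plate cutoff, the mean activation of sample wells on that plate plus 3 SD, cut at about 8% in these data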
Target sequence (P32245 whole entry, looked up): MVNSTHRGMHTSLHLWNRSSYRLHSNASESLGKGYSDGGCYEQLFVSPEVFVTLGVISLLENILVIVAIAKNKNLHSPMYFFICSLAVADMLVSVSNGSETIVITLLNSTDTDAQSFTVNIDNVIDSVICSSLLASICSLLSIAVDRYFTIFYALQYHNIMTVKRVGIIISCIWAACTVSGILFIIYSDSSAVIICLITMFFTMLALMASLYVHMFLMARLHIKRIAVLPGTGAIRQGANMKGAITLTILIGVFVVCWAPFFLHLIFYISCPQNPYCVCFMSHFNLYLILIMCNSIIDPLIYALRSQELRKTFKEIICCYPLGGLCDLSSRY
Granule exo inh – lytic granule exocytosis inhibition; TALL-104 LAMP-1 surface exposure, flow cytometry; cells stimulated with thapsigargin and PMA; inhibition, % at 10 µM; 360,000 tested, 0.66% active; AID 651702;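 active = inhibition above about 55%, limit read from the data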
TbMetRS inhib – blocks T. brucei methionyl-tRNA synthetase activity. purified T. brucei MetRS, ATP depletion, Kinase-Glo luminescence. 360,000 tested, 0.4% active. inhibition, % at 11.9 µM;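 active = inhibition above a per-plate cutoff of the control wells' mean inhibition plus 3 SD, cut at about 5.5% in these data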;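 note: 0% = DMSO wells median and 100% = median of wells with control inhibitor compound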
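Material: parasite MetRS enzyme / Replication: singlicate, one well per compound / Signal: luminescence of leftover ATP / Schedule: 2 h aminoacylation at 25 °C after 15 min preincubation / Medium: HEPES-MgCl2-KCl buffer plus DTT, spermine, BSA, pyrophosphatase / Doses: 11.9 µM single point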
MC4R antag cAMP – antagonists of human melanocortin 4 receptor (MC4R) | MC4R-expressing cells, MTII-stimulated cAMP, LANCE TR-FRET | P32245 | 360,000 tested, 0.48% active | inhibition, % at 6.5 µM;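 active = inhibition above its plate's cutoff, the mean of tested wells on that plate plus 3 SD, cut at about 29% in these data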;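 note: 0% = Melanotan II alone and 100% = Melanotan II plus saturating MCL0020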
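System: U2OS-MC4R stable cell line; Technique: Eu-cAMP/anti-cAMP TR-FRET, emission 671 nm; Repeats: single well per compound; Also added: Melanotan II; Dosing: one concentration, 6.5 µM nominal; Schedule: 30-min compound, 1-h challenge, 1-h detection, room temperature.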
MC4R barr conf – human MC4R beta-arrestin agonism confirmation; shares compounds with MC4R barr agon; U2OS MC4R beta-arrestin recruitment, luminescence; scaled DMSO 0%, Melanotan II 100%; activation, % at 8.9 µM; 2,400 tested, 31% active; AID 602192;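 active = mean activation across replicates above the hit cutoff set in the earlier primary screen, cut at about 8% in these data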
MOR-DOR barr ag – activates mu-delta opioid heterodimer, MC4R agonist counter-screen | shares compounds with MC4R barr agon | U2OS PathHunter beta-arrestin, beta-gal luminescence; percent of deltorphin B response, DMSO zero | activation, % at 9.2 µM | 2,400 tested, 5.8% active | AID 602194;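 active = mean activation across replicates exceeds the hit threshold derived in the earlier primary screen, cut at about 18% in these data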;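 note: 100% = deltorphin B at 0.9 µM final and 0% = DMSO alone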
Numbers without * were called inactive; x = no result shown.

SMILES | ABCB6 inh 2 | iPSC survival up | MC4R barr agon | Granule exo inh | TbMetRS inhib | MC4R antag cAMP | MC4R barr conf | MOR-DOR barr ag
O=[N+]([O-])c1cc(/C=N/O)ccc1SCc1ccccc1Cl | 92 | -4 | 18* | 2 | 0 | -13 | 6 | 6
COc1ccc(N=CC2=C(O)c3ccccc3C2=O)c(OC)c1 | 94 | -6 | 12* | -1 | -1 | -7 | 0 | 6
Cc1ccc(-c2cc(NC=O)c3ncc(-c4cccc(C(=O)N(C)C)c4)n3c2)cc1 | 98 | 1 | 4 | 12 | 0 | -13 | x | x
COc1ccc2nc(NC(=O)CSc3nc4cccnc4n3C)sc2c1 | 93 | -1 | 17* | -3 | 0 | 7 | 37* | 7
O=C(O)CC1c2ccccc2CCN1S(=O)(=O)c1cccs1 (centres undefined) | 94 | 0 | -2 | 4 | -1 | 0 | x | x
CCN(CC)S(=O)(=O)c1ccc(N2CCCC2)c(NC(=O)Cc2ccc(OC)cc2)c1 | 96 | 0 | -1 | -2 | 0 | 15 | x | x
Cc1ccc(OCC(=O)NC(=S)Nc2cccc(NC(=O)c3ccc(Cl)cc3Cl)c2)cc1 | 101 | 0 | 22* | -2 | -2 | -4 | 7 | 3
Cc1nc(C(F)(F)F)ccc1C(=O)Nc1ccccc1F | 99 | 0 | -1 | -6 | -2 | 5 | x | x
CC(C)=CCC/C(C)=C/C=N/NC(=O)c1ccc([N+](=O)[O-])cc1 | 100 | 0 | 15* | 2 | 0 | -2 | -2 | 8
CCOC(=O)CSc1nc2cc(OCC)ccc2cc1C#N | 93 | 1 | 31* | 5 | -1 | -2 | 5 | 10
CC1(C(=O)NS(=O)(=O)c2cccc(F)c2)CCN1C(=O)Cc1ccccc1 (centres undefined) | 92 | 1 | 1 | -2 | 0 | 5 | x | x
Cn1c(CNC(=O)c2ccc(Cl)cc2)nnc1SCC(=O)Nc1sc2c(c1C#N)CCCC2 | 92 | -1 | 17* | 4 | 0 | -1 | 1 | 4
CC(C)N1CCN(Cc2ccsc2)CC1CCO (centres undefined) | 95 | -1 | -1 | 0 | 0 | 0 | x | x
CSc1ccccc1NC(=O)Nc1cccc(Cl)c1Cl | 95 | -1 | 16* | -4 | 0 | -1 | 9.2* | 9
COC(=O)[C@@H](NCc1cccc(CN[C@H](C(=O)OC)C(C)C)c1)C(C)C | 86 | 1 | 1 | -11 | 0 | -5 | x | x
O=c1[nH]c(CSc2nnc(Nc3ccccc3)s2)nc2ccccc12 | 102 | 0 | 9.7* | 0 | 1 | 6 | 2 | 3
CCC[C@@H]1Cc2ccccc2N1C(C)=O | 95 | -3 | -1 | 27 | 0 | 2 | x | x
O=C(OC1CCN(c2ccc([N+](=O)[O-])cc2)CC1)c1ccccc1 | 98 | 4 | 20* | 0 | -2 | 2 | 2 | 6
Cc1ccc(C(=O)CSc2cc(C)nc(SCC(=O)c3ccccc3)n2)cc1 | 111 | 0 | 0 | 5 | 0 | 8 | x | x
COc1ccccc1-c1cc(NC=O)c2ncc(-c3ccc(F)cc3)n2c1 | 100 | -1 | 18* | 39 | 0 | 14 | 18* | 4
CC(=O)Nc1cc(-c2cccc(F)c2)cn2c(-c3ccc(F)c(Cl)c3)cnc12 | 113 | 4 | 16* | 7 | 0 | 5 | 19* | 3
O=C(CCN1CCCCCC1)c1ccccc1 | 95 | 4 | -1 | -4 | 0 | 11 | x | x
CC(C)NC(=O)C1(C)CSCC(=O)N1Cc1cccc(C(F)(F)F)c1 (centres undefined) | x | x | x | 11 | 0 | x | x | x
Cc1ccc(-c2nn(-c3ccccc3)cc2/C=C/C(=O)Nc2nccs2)cc1 | 97 | -2 | 19* | -2 | 0 | -5 | 8 | 4
Cc1ccc(NC(=O)/C(C#N)=C/c2ccc(Sc3nc(C)cc(C)n3)o2)cc1 | 97 | -1 | 23* | 4 | 0 | 18 | 6 | 22*
SMILES | ABCB6 inh 2 | iPSC survival up | MC4R barr agon | Granule exo inh | TbMetRS inhib | MC4R antag cAMP | MC4R barr conf | MOR-DOR barr ag
CCOC(=O)C1CCN(S(=O)(=O)c2ccc3[nH]c4c(c3c2)CCCC4)CC1 | 95 | 1 | -2 | -3 | -1 | 10 | x | x
Cc1cccnc1NC(=O)Nc1cccc(F)c1 | 94 | 2 | 0 | -4 | 0 | 3 | x | x
O=C(NC(=S)NCc1ccccc1)c1cccc(Cl)c1 | 97 | -1 | 1 | -11 | -1 | 1 | x | x
NC(c1csc(NC(=O)Nc2cccc(Cl)c2)n1)C1CCCCC1 (centres undefined) | 99 | -6 | 13* | 31 | 1 | -3 | 20* | 18
O=C(CSc1ccc(C(F)(F)F)cc1[N+](=O)[O-])Nc1ccc2ccccc2c1 | 100 | 0 | 11* | 3 | 0 | -1 | 8 | 6
COc1cc(SC)ccc1C(=O)Nc1ccccc1C#N | 84 | 0 | 12* | -2 | 0 | -2 | 7 | 4
N#Cc1sc2nc(-c3cccs3)cc(-c3ccc(F)cc3)c2c1N | 100 | 1 | 35* | -3 | 0 | 26 | 19* | 6
O=C(Nc1ccccc1)Nc1ccc2ccccc2n1 | 98 | 0 | 12* | -16 | -1 | -3 | 1 | 4
CCOC(=O)C1=C(C)NC(C)=C(C(=O)OCC)C1c1cccc([N+](=O)[O-])c1 | 94 | 3 | 4 | -1 | 0 | -3 | x | x
C#CCOCCOCCOCCNc1nc(N2CCN(C(=O)CCCCCCCCCCNC(=O)Cn3cc(C[C@@H](C)O)nn3)CC2)nc(N2CCN(C(=O)CCCCCCCCCCNC(=O)[C@H](CCCCN)n3cc(CCCC(=O)O)nn3)CC2)n1 | 88 | -2 | 1 | 2 | 0 | 3 | x | x
CCN(CC)CCN(C(=O)c1cc2ccccc2cc1OC)c1nc2ccc(F)cc2s1 | 94 | 0 | 0 | 50 | 0 | 0 | x | x
COC(=O)C1=C(C)N(CCc2cc(OC)c(OC)c(OC)c2)C(=O)N[C@H]1c1ccccc1 | 97 | 0 | -2 | -3 | 0 | 14 | x | x
Cc1ccc(C(=O)N/C(N)=N/c2nc3ccccc3o2)cc1 | 100 | -3 | 16* | -7 | 0 | -4 | 4 | 2
C/C(=N\NC1=NCCN1)c1ccc(N)c([N+](=O)[O-])c1 | 97 | 0 | -4 | 4 | 0 | -11 | x | x
COc1ccc(OCC(O)CN2CCN(c3ccccc3)CC2)cc1 (centres undefined) | 98 | 1 | -2 | 0 | 0 | 15 | x | x
CCOc1cc(/C=N/N=C(N)N)ccc1OCc1ccc(Cl)cc1 | 98 | -4 | 12* | 23 | 0 | 0 | 11* | 14
O=c1[nH]c2ccccc2nc1-c1nnnn1Cc1ccccc1 | 103 | 1 | x | -3 | -1 | x | x | x
